# According to paper PMC10842602 (Bioorganic & medicinal chemistry, 2023):
# Numbering of substitutions follows the chain as printed.
# Experiments:
# WT human SLACK [1] = biological target: T1, WT human SLACK (Homo sapiens, UniProt Q5JUK3); assay: Tl+ flux assay in HEK-293 cells stably expressing WT human SLACK; format: cell-based; conditions: CRC; IC50 for compounds of mode Inh (also cells printed Inactive)
# T1 sequence (Q5JUK3 1-1235 isoform Q5JUK3-3): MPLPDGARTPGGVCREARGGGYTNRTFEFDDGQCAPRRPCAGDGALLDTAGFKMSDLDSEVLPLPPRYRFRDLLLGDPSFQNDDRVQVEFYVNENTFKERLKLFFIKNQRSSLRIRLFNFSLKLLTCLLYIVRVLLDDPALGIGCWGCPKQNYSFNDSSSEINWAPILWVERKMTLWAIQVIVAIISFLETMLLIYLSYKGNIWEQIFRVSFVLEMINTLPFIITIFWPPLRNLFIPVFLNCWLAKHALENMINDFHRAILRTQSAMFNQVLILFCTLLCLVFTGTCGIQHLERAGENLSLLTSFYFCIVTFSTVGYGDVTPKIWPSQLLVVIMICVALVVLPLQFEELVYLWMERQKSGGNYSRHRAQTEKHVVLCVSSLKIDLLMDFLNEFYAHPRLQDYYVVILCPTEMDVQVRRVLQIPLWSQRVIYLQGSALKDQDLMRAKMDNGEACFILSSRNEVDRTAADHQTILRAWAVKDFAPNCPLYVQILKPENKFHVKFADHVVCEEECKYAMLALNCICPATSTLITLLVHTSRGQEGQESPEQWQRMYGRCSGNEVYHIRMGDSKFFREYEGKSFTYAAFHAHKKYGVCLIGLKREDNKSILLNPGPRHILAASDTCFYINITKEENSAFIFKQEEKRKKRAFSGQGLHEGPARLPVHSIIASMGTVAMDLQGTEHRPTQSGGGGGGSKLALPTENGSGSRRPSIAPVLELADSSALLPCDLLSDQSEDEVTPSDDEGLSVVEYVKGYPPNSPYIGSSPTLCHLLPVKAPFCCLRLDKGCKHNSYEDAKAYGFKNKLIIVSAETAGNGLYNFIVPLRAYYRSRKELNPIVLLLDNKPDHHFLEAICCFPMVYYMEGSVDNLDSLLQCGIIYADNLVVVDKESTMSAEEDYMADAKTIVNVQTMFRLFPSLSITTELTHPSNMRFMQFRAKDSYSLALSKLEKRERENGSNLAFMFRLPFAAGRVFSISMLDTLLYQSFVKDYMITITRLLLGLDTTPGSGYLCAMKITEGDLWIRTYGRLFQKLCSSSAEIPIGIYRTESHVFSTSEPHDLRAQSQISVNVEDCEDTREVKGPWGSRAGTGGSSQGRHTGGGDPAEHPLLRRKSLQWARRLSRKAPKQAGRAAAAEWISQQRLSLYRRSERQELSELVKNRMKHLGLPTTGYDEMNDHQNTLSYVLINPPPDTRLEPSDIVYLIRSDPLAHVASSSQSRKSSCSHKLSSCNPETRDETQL
# Method in brief: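 Stably transfected HEK-293 cells expressing wild-type human SLACK; thallium flux read-out. IC50 or EC50 taken from concentration-response curves, and each compound classed as inhibitor, activator or not active. Efficacy is the response amplitude at 30 μM test compound, as a percentage of the maximum response to a reference SLACK inhibitor (for inhibitors) or loxapine (for activators).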
# Maxi-K (Slo1 α1/β3) = Maxi-K (Slo1 α1/β3) (Homo sapiens, UniProt Q12791); assay: Tl+ flux assay in HEK-293 cells expressing Maxi-K; format: cell-based; conditions: CRC
# WT human SLACK [2] = biological target: T1, WT human SLACK; assay: Whole-cell voltage-clamp electrophysiology, automated patch clamp; format: cell-based; conditions: CRC, CHO cells expressing WT SLACK
# Method in brief: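 CHO cells stably expressing wild-type human SLACK. Currents recorded in whole-cell voltage-clamp mode on an automated patch clamp platform. IC50 derived from concentration-response data for a selected subset of analogs.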
# human A934T SLACK = biological target: T2, human A934T SLACK (Homo sapiens, UniProt Q5JUK3, A915T); assay: Tl+ flux assay in HEK-293 cells expressing A934T SLACK; format: cell-based; conditions: CRC
# T2 sequence (Q5JUK3 1-1235 isoform Q5JUK3-3 A934T): T1 sequence (Q5JUK3 1-1235 isoform Q5JUK3-3) with A934T
# hERG = hERG (Homo sapiens, UniProt Q12809); assay: Tl+ flux assay in HEK-293 stably expressing hERG; format: cell-based; conditions: 10 μM concentration
# [3] = Metabolic stability in mouse liver microsomes; format: in vitro ADME; conditions: multiple time points
# [4] = test system: neurons from Kcnt1^L/L mice; conditions: brain slices, 10 μM; cited from earlier work
# GABAA Cl– channels = conditions: binding displacement assay; cited from earlier work
# Chain of Maxi-K (Slo1 α1/β3) (Q12791 whole entry, species assumed): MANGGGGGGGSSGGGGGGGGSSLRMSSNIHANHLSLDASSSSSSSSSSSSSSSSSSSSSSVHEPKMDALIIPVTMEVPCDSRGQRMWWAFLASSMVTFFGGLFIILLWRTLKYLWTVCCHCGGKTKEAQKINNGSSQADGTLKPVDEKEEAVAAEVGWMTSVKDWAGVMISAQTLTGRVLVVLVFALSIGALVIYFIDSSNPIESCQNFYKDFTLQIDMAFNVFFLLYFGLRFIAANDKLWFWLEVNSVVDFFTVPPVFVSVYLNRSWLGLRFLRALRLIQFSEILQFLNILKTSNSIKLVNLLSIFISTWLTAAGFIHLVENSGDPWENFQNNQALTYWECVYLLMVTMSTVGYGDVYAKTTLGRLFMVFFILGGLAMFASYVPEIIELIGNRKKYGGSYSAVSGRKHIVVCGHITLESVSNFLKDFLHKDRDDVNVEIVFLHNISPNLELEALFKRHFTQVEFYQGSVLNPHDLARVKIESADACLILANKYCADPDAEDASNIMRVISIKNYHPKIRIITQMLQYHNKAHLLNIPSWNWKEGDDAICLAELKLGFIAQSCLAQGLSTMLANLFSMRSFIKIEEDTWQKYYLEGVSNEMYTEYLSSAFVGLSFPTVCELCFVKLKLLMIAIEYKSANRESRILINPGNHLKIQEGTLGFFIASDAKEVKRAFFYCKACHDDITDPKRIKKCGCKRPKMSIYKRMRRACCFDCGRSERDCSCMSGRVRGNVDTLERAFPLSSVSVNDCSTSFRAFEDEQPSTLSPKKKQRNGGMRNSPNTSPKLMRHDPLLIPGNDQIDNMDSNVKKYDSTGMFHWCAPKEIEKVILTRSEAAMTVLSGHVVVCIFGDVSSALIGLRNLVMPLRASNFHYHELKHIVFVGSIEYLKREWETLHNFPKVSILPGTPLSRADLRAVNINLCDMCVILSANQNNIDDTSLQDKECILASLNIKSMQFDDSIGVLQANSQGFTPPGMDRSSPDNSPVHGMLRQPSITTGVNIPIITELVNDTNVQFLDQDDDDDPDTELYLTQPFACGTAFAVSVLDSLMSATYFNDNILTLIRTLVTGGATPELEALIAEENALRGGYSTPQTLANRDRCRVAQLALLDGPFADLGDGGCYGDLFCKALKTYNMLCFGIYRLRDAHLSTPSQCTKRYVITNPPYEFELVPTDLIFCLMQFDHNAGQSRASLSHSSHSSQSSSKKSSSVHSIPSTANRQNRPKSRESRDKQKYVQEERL
# Chain of Maxi-K (Slo1 α1/β3) (Q9NPA1 whole entry partner, species assumed): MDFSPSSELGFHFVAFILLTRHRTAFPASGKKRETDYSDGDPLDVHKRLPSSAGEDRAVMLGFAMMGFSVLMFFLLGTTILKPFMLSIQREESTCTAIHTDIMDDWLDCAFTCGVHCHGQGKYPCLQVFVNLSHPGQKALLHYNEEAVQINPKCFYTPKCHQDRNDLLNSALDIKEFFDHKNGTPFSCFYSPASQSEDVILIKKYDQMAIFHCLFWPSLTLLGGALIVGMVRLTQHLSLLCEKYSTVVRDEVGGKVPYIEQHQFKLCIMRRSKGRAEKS
# Chain of hERG (Q12809 whole entry): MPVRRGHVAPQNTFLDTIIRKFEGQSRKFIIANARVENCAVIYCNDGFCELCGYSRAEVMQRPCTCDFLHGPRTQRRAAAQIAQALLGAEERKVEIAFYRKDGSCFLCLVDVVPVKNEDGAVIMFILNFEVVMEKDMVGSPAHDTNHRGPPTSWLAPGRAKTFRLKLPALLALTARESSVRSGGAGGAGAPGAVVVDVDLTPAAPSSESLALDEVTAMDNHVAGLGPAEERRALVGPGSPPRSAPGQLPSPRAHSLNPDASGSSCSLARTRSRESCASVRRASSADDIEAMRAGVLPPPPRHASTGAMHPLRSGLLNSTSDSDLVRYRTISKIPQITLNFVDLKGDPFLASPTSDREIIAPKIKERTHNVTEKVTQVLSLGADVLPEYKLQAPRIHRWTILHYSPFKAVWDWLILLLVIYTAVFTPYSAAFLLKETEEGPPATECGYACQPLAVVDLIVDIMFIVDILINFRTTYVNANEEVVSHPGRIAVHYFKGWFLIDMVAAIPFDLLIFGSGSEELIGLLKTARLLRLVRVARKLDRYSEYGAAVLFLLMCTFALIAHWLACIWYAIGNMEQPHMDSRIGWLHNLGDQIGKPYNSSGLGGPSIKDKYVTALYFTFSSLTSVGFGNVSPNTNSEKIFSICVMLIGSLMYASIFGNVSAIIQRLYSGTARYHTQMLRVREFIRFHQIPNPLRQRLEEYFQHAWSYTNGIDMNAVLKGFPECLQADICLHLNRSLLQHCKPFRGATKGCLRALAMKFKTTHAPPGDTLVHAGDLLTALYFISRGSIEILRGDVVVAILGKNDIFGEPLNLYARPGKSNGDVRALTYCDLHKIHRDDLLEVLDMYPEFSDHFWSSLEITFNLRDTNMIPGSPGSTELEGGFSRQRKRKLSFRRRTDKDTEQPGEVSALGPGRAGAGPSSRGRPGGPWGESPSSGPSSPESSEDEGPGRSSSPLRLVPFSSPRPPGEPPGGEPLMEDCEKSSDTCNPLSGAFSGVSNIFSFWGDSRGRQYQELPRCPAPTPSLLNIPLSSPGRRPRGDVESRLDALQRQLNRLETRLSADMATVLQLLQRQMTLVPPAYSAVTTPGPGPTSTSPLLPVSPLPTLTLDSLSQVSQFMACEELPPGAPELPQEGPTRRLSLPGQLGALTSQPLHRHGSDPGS
IC50 / EC50 (WT human SLACK [1]) [µM],Maxi-K (Slo1 α1/β3) IC50 (Maxi-K (Slo1 α1/β3)),IC50 (whole-cell EP) (WT human SLACK [2]),A934T IC50 (human A934T SLACK),predicted hepatic clearance (CLHEP) [3] [mL/min/kg],Structure (SMILES),hERG activity (hERG),firing in neurons [4],displacement at GABAA Cl– channels (GABAA Cl– channels) [%]
4.9,inactive,,,,CCOc1ccccc1S(=O)(=O)N1CCC(c2nc(-c3ccc(F)cc3)no2)CC1 [Compound 76],,,
1.1,inactive,submicromolar potency,submicromolar potency,,"Cc1ccc2cccc(S(=O)(=O)N3CC(c4nc(-c5ccc(F)cc5)no4)C3)c2n1 [Compound 122, 3-(4-Fluorophenyl)-5-(1-((2-methylquinolin-8-yl)sulfonyl)azetidin-3-yl)-1,2,4-oxadiazole]",inactive,,
7.4,inactive,,,75,"O=S(=O)(c1cccc2cccnc12)N1CC(c2nc(-c3ccc(F)cc3)no2)C1 [Compound 121, 3-(4-Fluorophenyl)-5-(1-(quinolin-8-ylsulfonyl)azetidin-3-yl)-1,2,4-oxadiazole]",,,
4.8,inactive,submicromolar potency,submicromolar potency,,"CCOc1ccccc1S(=O)(=O)N1CC(c2nc(-c3ccc(F)s3)no2)C1 [Compound 60, 5-(1-((2-Ethoxyphenyl)sulfonyl)azetidin-3-yl)-3-(5-fluorothiophen-2-yl)-1,2,4-oxadiazole]",,,
5.4,inactive,,,,"[2H]C([2H])([2H])C([2H])([2H])Oc1ccccc1S(=O)(=O)N1CC(c2nc(-c3ccc(F)cc3)no2)C1 [Compound 109, 5-(1-((2-(Ethoxy-d5)phenyl)sulfonyl)azetidin-3-yl)-3-(4-fluorophenyl)-1,2,4-oxadiazole]",,,
8.7,inactive,,,,"O=S(=O)(c1cccc2c1OCCC2)N1CC(c2nc(-c3ccc(F)cc3)no2)C1 [Compound 119, 5-(1-(chroman-8-ylsulfonyl)azetidin-3-yl)-3-(4-fluorophenyl)-1,2,4-oxadiazole]",,,

# More lines, now with the values behind:
Structure (SMILES),IC50 / EC50 (WT human SLACK [1]) [µM],Maxi-K (Slo1 α1/β3) IC50 (Maxi-K (Slo1 α1/β3)),IC50 (whole-cell EP) (WT human SLACK [2]),A934T IC50 (human A934T SLACK),predicted hepatic clearance (CLHEP) [3] [mL/min/kg],hERG activity (hERG),firing in neurons [4],displacement at GABAA Cl– channels (GABAA Cl– channels) [%]
"CCOc1ccccc1S(=O)(=O)N1CC(c2nc(-c3ccsc3)no2)C1 [Compound 5, 5-(1-((2-Ethoxyphenyl)sulfonyl)azetidin-3-yl)-3-(thiophen-3-yl)-1,2,4-oxadiazole]",2.1,inactive,submicromolar potency,,,,,
"CCOc1ccccc1S(=O)(=O)N1CC(c2nc(-c3ccc(F)cc3)no2)C1 [Compound 43, 5-(1-((2-Ethoxyphenyl)sulfonyl)azetidin-3-yl)-3-(4-fluorophenyl)-1,2,4-oxadiazole]",3.2,inactive,,,,,,
"CCOc1ccccc1S(=O)(=O)N1CC(c2nc(-c3ccc(F)cc3Cl)no2)C1 [Compound 58, 3-(2-Chloro-4-fluorophenyl)-5-(1-((2-ethoxyphenyl)sulfonyl)azetidin-3-yl)-1,2,4-oxadiazole]",2.1,inactive,submicromolar potency,,,,,
C[C@H](NC(=O)c1cc(C(F)(F)F)nn1C)c1nc(-c2ccnc(C(F)(F)F)c2)no1 [Compound 3],,,,,,,significant reduction in the firing,74
